Measurements: ChEMBL document CHEMBL4011623, “Development of 1-((1,4-trans)-4-Aryloxycyclohexyl)-3-arylurea Activators of Heme-Regulated Inhibitor as Selective Activators of the Eukaryotic Initiation Factor 2 Alpha (eIF2α) Phosphorylation Arm of the Integrated Endoplasmic Reticulum Stress Response” (J Med Chem, 2017)
Activity calls are given as the source filed them. The rule behind the calls is not given here.

Experiments:
[1] = molecular target: Eukaryotic translation initiation factor 2-alpha kinase 1 (Mus musculus) (UniProt Q9Z2R9); experiment: Activation of HRI in mouse KLN cells transfected with 5'UTR of ATF-4 mRNA fused firefly luciferase mRNA and 5'UTR lacking uORF fused renila luciferase mRNA assessed as increase in eIF2alpha phosphorylation by measuring ratio of firefly luciferase to renila luciferase at 5 uM after 16 hrs; format: cell-based
Chain of Eukaryotic translation initiation factor 2-alpha kinase 1 (Mus musculus) (Q9Z2R9 whole entry, the tested form may be a part): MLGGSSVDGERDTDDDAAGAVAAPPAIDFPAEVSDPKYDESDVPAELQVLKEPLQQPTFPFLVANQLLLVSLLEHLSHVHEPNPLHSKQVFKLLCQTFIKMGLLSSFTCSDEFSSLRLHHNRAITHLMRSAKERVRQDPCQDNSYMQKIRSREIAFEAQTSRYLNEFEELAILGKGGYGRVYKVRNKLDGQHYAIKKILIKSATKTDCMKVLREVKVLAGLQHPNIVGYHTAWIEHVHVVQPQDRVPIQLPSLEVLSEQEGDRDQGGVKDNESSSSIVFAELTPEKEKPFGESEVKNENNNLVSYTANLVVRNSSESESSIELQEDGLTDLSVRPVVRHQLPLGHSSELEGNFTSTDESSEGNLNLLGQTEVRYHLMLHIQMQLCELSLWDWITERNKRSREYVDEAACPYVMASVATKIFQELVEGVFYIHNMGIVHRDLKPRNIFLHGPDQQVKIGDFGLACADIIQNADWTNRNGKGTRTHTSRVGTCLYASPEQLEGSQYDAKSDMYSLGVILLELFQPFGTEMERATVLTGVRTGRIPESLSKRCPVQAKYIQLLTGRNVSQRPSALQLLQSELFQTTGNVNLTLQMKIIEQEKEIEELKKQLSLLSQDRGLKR

[2] = molecular target: Eukaryotic translation initiation factor 2-alpha kinase 1 (Mus musculus) (UniProt Q9Z2R9); experiment: Activation of HRI in mouse KLN cells transfected with 5'UTR of ATF-4 mRNA fused firefly luciferase mRNA and 5'UTR lacking uORF fused renila luciferase mRNA assessed as increase in eIF2alpha phosphorylation by measuring ratio of firefly luciferase to renila luciferase at 1.25 uM after 16 hrs; format: cell-based
[3] = Antiproliferative activity against human CRL2813 cells after 5 days by sulforhodamine B assay; format: functional, cell-based; conditions: CRL2813, 120 h
In short: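 CRL-2813 melanoma cells grown 5 days with 0.5–20 μM compound, then fixed in cold 10% TCA and stained with sulforhodamine B. Bound dye measured. Growth % = 100×(T−T0)/(C−T0), with T0 at time zero. IC50 is the concentration giving 50% growth inhibition.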

[4] = molecular target: Eukaryotic translation initiation factor 2-alpha kinase 1 (Mus musculus) (UniProt Q9Z2R9); experiment: Activation of HRI in mouse KLN cells transfected with 5'UTR of ATF-4 mRNA fused firefly luciferase mRNA and 5'UTR lacking uORF fused renila luciferase mRNA assessed as increase in eIF2alpha phosphorylation by measuring ratio of firefly luciferase to renila luciferase after 16 hrs; format: cell-based
[5] = molecular target: Eukaryotic translation initiation factor 2-alpha kinase 1 (Homo sapiens) (UniProt Q9BQI3); experiment: Activation of HRI in human CRL2813 cells assessed as induction of CHOP mRNA level at 5 uM by real-time PCR relative to 18S RNA; format: cell-based
Chain of Eukaryotic translation initiation factor 2-alpha kinase 1 (Homo sapiens) (Q9BQI3 whole entry): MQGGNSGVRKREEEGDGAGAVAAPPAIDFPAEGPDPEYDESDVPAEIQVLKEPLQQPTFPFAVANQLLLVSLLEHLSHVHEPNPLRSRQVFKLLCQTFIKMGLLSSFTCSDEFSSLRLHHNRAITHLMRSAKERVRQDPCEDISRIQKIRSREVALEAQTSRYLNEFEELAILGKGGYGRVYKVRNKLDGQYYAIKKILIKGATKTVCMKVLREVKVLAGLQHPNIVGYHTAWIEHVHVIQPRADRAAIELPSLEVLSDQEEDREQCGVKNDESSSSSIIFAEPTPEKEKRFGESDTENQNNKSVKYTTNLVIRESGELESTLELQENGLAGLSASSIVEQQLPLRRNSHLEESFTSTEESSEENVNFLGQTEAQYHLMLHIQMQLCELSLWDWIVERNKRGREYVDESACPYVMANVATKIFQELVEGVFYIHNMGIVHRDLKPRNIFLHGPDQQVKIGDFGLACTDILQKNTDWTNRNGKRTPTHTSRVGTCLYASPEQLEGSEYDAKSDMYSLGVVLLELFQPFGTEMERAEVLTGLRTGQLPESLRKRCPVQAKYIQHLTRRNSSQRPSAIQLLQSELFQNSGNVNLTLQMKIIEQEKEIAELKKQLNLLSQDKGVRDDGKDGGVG
In short: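 Fold induction of CHOP mRNA in cells treated at 5 μM, normalized to 18S RNA and expressed relative to DMSO (set to 1). Triplicate samples, three independent experiments, mean ± SEM.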

[6] = molecular target: Eukaryotic translation initiation factor 2-alpha kinase 1 (Homo sapiens) (UniProt Q9BQI3); experiment: Activation of HRI in human CRL2813cells assessed as decrease in cyclin D1 protein expression at 5 uM after 8 hrs by Western blot analysis
In short: (§1)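 CRL-2813 cells at 70% confluence in serum-containing, antibiotic-free medium; treated at 5 μM for 8 h. Lysed in M-PER on ice for 30 min, equal protein by BCA, SDS-PAGE and immunoblot for CHOP, cyclin D1 and β-actin. Blots representative of three independent experiments.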

[7] = molecular target: Eukaryotic translation initiation factor 2-alpha kinase 1 (Homo sapiens) (UniProt Q9BQI3); experiment: Activation of HRI in human CRL2813 cells assessed as increase in CHOP protein expression at 5 uM after 8 hrs by Western blot analysis; format: cell-based; in short: as §1
[8] = Effect on beta actin protein expression in human CRL2813 cells at 5 uM after 8 hrs by Western blot analysis; format: ADME, cell-based; conditions: crl2813, 8 h; in short: as §1
[9] = molecular target: Eukaryotic translation initiation factor 2-alpha kinase 1 (Homo sapiens) (UniProt Q9BQI3); experiment: Activation of HRI in human CRL2813 cells assessed as increase in eIF2alpha phosphorylation at 5 uM after 2 hrs by Western blot analysis; format: cell-based
In short: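 Adherent CRL-2813 melanoma cells exposed to 5 μM for 2 h. Lysates immunoblotted with anti-phosphoserine-51 eIF2α and anti-total eIF2α antibodies after BCA normalization and SDS-PAGE. Gels representative of three independent experiments.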

Compound | Ratio [1] | Ratio [2] | Activity [4] | fold change (FC) [5] | Activity [6] | Activity [7] | Activity [9] | IC50 [3] [nM] | Activity [8]
N#Cc1cc(C#N)cc(NC(=O)N[C@H]2CC[C@H](Oc3ccc(C(F)(F)F)cc3)CC2)c1 | 2.36 | 1.51 | Dose-dependent effect | – | – | – | – | 3680 | –
NC(=O)c1cc(O[C@H]2CC[C@H](NC(=O)Nc3cccc(OC(F)(F)F)c3)CC2)ccc1C(F)(F)F | 1.57 | 1.04 | Dose-dependent effect | – | – | – | – | 3660 | –
N#Cc1ccc(NC(=O)N[C@H]2CC[C@H](Oc3ccc(C(F)(F)F)cc3)CC2)cc1 | 11.6 | 3.38 | Dose-dependent effect | 12.8 | Active | Active | Active | 490 | Non-Toxic
N#Cc1ccc(O[C@H]2CC[C@H](NC(=O)Nc3cccc(C(F)(F)F)c3)CC2)cc1 | 3.23 | 0.92 | Dose-dependent effect | – | – | – | – | 6060 | –
O=C(Nc1cccc(C(F)(F)F)c1)N[C@H]1CC[C@H](Oc2ccc(OC(F)(F)F)cc2)CC1 | 10.1 | 3.37 | – | – | – | – | – | 820 | –
O=C(Nc1ccc(Oc2ccc(C(F)(F)F)cc2)cc1)Nc1cccc(OC(F)(F)F)c1 | 6.73 | 2.37 | Dose-dependent effect | – | – | – | – | 500 | –
NC(=O)c1cc(O[C@H]2CC[C@H](NC(=O)Nc3cccc(C(F)(F)F)c3)CC2)ccc1C(F)(F)F | 1.12 | 0.79 | Dose-dependent effect | – | – | – | – | 3360 | –
O=C(Nc1cccc(C(F)(F)F)c1)N[C@H]1CC[C@H](Oc2ccc(C(F)(F)F)cc2[N+](=O)[O-])CC1 | 3.28 | 0.96 | Dose-dependent effect | – | – | – | – | 5510 | –
N#Cc1ccc(NC(=O)N[C@H]2CC[C@H](Oc3ccc(C#N)cc3)CC2)cc1 | 1.38 | 1.03 | Dose-dependent effect | – | – | – | – | 9030 | –
O=C(Nc1cccc(C(F)(F)F)c1)N[C@H]1CC[C@H](Oc2ccc(C(F)(F)F)cn2)CC1 | 6.11 | 1.02 | Dose-dependent effect | – | – | – | – | 1570 | –
CC(=O)Nc1cc(C(F)(F)F)ccc1O[C@H]1CC[C@H](NC(=O)Nc2cccc(OC(F)(F)F)c2)CC1 | 4.31 | 0.85 | Dose-dependent effect | – | – | – | – | 1500 | –
N#Cc1ccc(NC(=O)N[C@H]2CC[C@H](Oc3ccc(C(F)(F)F)cc3)CC2)cc1C#N | 7.75 | 5.54 | Dose-dependent effect | 6.21 | Active | Active | Active | 2010 | Non-Toxic

The next lines start with results.

Ratio [1] | Ratio [2] | Activity [4] | fold change (FC) [5] | Activity [6] | Activity [7] | Activity [9] | Compound | IC50 [3] [nM] | Activity [8]
10.7 | 2.87 | Dose-dependent effect | – | – | – | – | O=C(Nc1cccc(OC(F)(F)F)c1)N[C@H]1CC[C@H](Oc2ccc(OC(F)(F)F)cc2)CC1 | 1450 | –
30.7 | 8.58 | Dose-dependent effect | 14.5 | Active | Active | Active | O=C(Nc1cc(C(F)(F)F)cc(C(F)(F)F)c1)N[C@H]1CC[C@H](Oc2ccc(C(F)(F)F)cc2)CC1 | 450 | Non-Toxic
6.3 | 1.01 | Dose-dependent effect | – | – | – | – | N#Cc1cc(C(F)(F)F)ccc1O[C@H]1CC[C@H](NC(=O)Nc2cccc(C(F)(F)F)c2)CC1 | 1470 | –
1.15 | 1.01 | Dose-dependent effect | – | – | – | – | N#Cc1ccc(O[C@H]2CC[C@H](NC(=O)Nc3cccc(C#N)c3)CC2)cc1 | 8200 | –
3.9 | 0.84 | Dose-dependent effect | – | – | – | – | CC(=O)Nc1cc(C(F)(F)F)ccc1O[C@H]1CC[C@H](NC(=O)Nc2cccc(C(F)(F)F)c2)CC1 | 1460 | –
13.6 | 5.2 | Dose-dependent effect | 11.9 | Active | Active | Active | O=C(Nc1cccc(OC(F)(F)F)c1)N[C@H]1CC[C@H](Oc2ccc(C(F)(F)F)cc2)CC1 | 920 | Non-Toxic
5.13 | 0.88 | Dose-dependent effect | – | – | – | – | NC(=O)c1cc(C(F)(F)F)ccc1O[C@H]1CC[C@H](NC(=O)Nc2cccc(OC(F)(F)F)c2)CC1 | 1530 | –
8.99 | 3.31 | Dose-dependent effect | – | – | – | – | O=C(Nc1ccc(Oc2ccc(C(F)(F)F)cc2)cc1)Nc1cccc(C(F)(F)F)c1 | 440 | –
7 | 0.96 | Dose-dependent effect | – | – | – | – | N#Cc1cccc(NC(=O)N[C@H]2CC[C@H](Oc3ccc(C(F)(F)F)cc3)CC2)c1 | 940 | –
1.49 | 0.91 | Dose-dependent effect | – | – | – | – | NC(=O)c1cc(C(F)(F)F)ccc1O[C@H]1CC[C@H](NC(=O)Nc2cccc(C(F)(F)F)c2)CC1 | 2760 | –
10.2 | 3.23 | Dose-dependent effect | 4.72 | Active | Active | Active | O=C(Nc1cccc(C(F)(F)F)c1)N[C@H]1CC[C@H](Oc2ccc(C(F)(F)F)cc2)CC1 | 540 | Non-Toxic
